Counter-ions that a name gives are not always drawn. The source made the active and inactive calls. The calls are words filed in the database; no cut-off is given here.
What was measured:
Huh-7 = assay: Cytotoxicity against human HuH7 cells assessed as reduction in cell viability after 72 hrs by WST-1 assay; assay type: functional, cell-based; details: Huh-7, 72 h
How it was run: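 Cells seeded at 1 × 10^4 per well, cultured overnight, then exposed to compound for 72 h. WST-1 (0.5 mM) with 1-PMS (0.02 mM) in medium added for 60 min at 37 °C. Absorbance read at 438 nm, reference 620 nm. Viability expressed as percent of 0.1% EtOH-treated controls. IC50 reported.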

[1] = tested on: Mycolicibacterium smegmatis; assay: Antimycobacterial activity against Mycobacterium smegmatis NBRC 3207 at 10 to 20 ug/disc after 2 days by paper disc method; assay type: functional, organism-based
How it was run: (§1)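 Strain stored in 20% glycerol at −80 °C. Grown in Middlebrook 7H9 broth with 0.05% polysorbate 80, 0.5% glycerol and 10% OADC at 37 °C for 2 days, then adjusted to 1.0 × 10^6 CFU/mL and spread on the same medium with 1.5% agar. Samples in CH3OH dried onto 6 mm filter discs, incubated 37 °C for 2 days. Read-out is inhibition zone (mm). Streptomycin sulfate 5 μg/disc as positive control, CH3OH as negative control.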

[2] = tested on: Mycolicibacterium smegmatis; assay: Antimycobacterial activity against Mycobacterium smegmatis NBRC 3207 at 10 ug/disc after 2 days by paper disc method; assay type: functional; details: NBRC 3207, 48 h, read-out: IZ
How it was run: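 Paper disc diffusion. Strain kept in 20% glycerol at −80 °C, then grown 2 days at 37 °C in Middlebrook 7H9 broth with 0.05% polysorbate 80, 0.5% glycerol and 10% OADC. Adjusted to 1.0 × 10^6 CFU/mL and spread on the same medium with 1.5% agar. Sample in CH3OH dried onto 6 mm discs. Plates incubated 37 °C, 2 days. Inhibition zone read in mm. Streptomycin sulfate (5 μg/disc) positive control; CH3OH negative control.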

[3] = tested on: Mycolicibacterium smegmatis; assay: Antimycobacterial activity against Mycobacterium smegmatis NBRC 3207 at 5 ug/disc after 2 days by paper disc method; assay type: functional; details: NBRC 3207, 48 h, read-out: IZ; how it was run: as §1

Structure (SMILES)	IC50 (Huh-7)	inhibition [1]	zone of inhibition at 10 µg/disc [2]	zone of inhibition at 5 µg/disc [3]
CCCCC[C@H]1O[C@@H]2CC[C@H]1NC(=N)N2	> 10 µM	inactive	–	–
C1=C\[C@H]2[C@@H]3CCCC[C@H]3C[C@H]2NCCCN[C@H]2C[C@@H]3CCCC[C@H]3[C@@H]2/C=C/1	6.7 µM	–	7 mm	–
COc1cccc2c1C(=O)c1c(O)c3c(c(O)c1C2=O)C[C@@](O)(C(=O)CO)C[C@@H]3O[C@H]1C[C@H](N)[C@H](O)[C@H](C)O1 [DOXORUBICIN]	0.4 µM	–	–	–
C1=C\[C@H]2[C@@H]3CCCC[C@H]3C[C@@H]2NCCCN[C@@H]2C[C@@H]3CCCC[C@H]3[C@@H]2/C=C/1	> 10 µM	–	12 mm	–
N[C@@H]1C[C@@H]2CCCC[C@H]2[C@@H]1/C=C/C=C\[C@H]1[C@@H]2CCCC[C@H]2C[C@@H]1N	7.2 µM	–	8 mm	–
CN[C@@H]1[C@H](O[C@H]2[C@H](O[C@H]3[C@H](O)[C@@H](O)[C@H](N=C(N)N)[C@@H](O)[C@@H]3N=C(N)N)O[C@@H](C)[C@]2(O)C=O)O[C@@H](CO)[C@H](O)[C@H]1O [STREPTOMYCIN SULFATE]	–	–	–	30 mm
C1=C/[C@H]2[C@@H]3CCCC[C@H]3C[C@@H]2NCCCN[C@@H]2C[C@@H]3CCCC[C@H]3[C@@H]2/C=C/1 [HALICLONADIAMINE]	3.6 µM	–	16 mm	–
CCCCC[C@@H]1O[C@@H]2CC[C@H]1NC(=N)N2	> 10 µM	inactive	–	–
C1=C/[C@H]2[C@@H]3CCCC[C@H]3C[C@H]2NCCCN[C@@H]2C[C@@H]3CCCC[C@H]3[C@@H]2/C=C/1	3.9 µM	–	12 mm	–
N[C@@H]1C[C@@H]2CCCC[C@H]2[C@@H]1/C=C\C=C\[C@H]1[C@@H]2CCCC[C@H]2C[C@@H]1N	7.8 µM	–	7 mm	–
